# From PubChem BioAssay
# In the library only some 1.9% were active in any assay of this set; here they are far more common.
# Furin inhibitor: inhibitors of human furin; P09958; purified furin, fluorogenic substrate cleavage; inhibition, % at 20 µM or 30 µM; 220,000 compounds, 0.061% hits; AID 463115; in the data active = inhibition above about 25%
# Target sequence (P09958 108-714 limits assumed): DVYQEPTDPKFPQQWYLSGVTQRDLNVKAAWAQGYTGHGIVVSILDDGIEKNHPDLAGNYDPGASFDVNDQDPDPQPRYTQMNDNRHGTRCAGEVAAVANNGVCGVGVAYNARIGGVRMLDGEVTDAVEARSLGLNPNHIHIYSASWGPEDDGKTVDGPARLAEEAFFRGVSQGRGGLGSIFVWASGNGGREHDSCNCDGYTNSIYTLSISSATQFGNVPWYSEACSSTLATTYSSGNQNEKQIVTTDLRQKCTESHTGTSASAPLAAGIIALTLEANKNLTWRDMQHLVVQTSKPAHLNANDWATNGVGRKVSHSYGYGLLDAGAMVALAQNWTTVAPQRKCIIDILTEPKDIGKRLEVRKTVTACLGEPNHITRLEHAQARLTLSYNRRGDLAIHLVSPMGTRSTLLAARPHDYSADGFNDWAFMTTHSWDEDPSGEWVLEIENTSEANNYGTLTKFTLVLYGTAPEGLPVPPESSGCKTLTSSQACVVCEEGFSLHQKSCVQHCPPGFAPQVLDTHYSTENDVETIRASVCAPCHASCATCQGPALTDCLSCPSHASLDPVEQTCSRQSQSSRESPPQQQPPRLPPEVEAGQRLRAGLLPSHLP
# MT stabilize HCS: microtubule stabilization, imaging screen. HeLa tubulin immunostaining HCS, 24 h; share of cells brighter than vehicle mean+2SD. % tubulin-high responders, % at 10 µM. 200,000 compounds, 0.83% hits. AID 2205;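 active = plate Z-score above 3 for both tubulin-high and condensed-nucleus cell shares, with cell loss under 80%, at 10 µM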;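 note: anti alpha tubulin signal scored within the nucleus-defined area of each cell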
# Ins promoter up: MIN6 insulin promoter up-regulation. 190,000 compounds, 0.3% hits. MIN6 insulin promoter-GFP reporter, high-content imaging; hits give high values. z-score at 5 µM;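 active = z-score above 3 at 5 µM with at least 500 cells counted in the well; inconclusive = wells under 500 cells, flagged as cytotoxic or low count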
# HSV augment: increases HSV replication in cells | HSV replication augmentation in cells, fold increase | maximum fold increase | 220,000 compounds, 0.005% hits | AID 1956; in the data active = maximum fold increase above about 1.5; inconclusive = no clear call, values can overlap the other calls; tested in PC3 cells
# bCat nuc transl: beta-catenin nuclear translocation modulation. HeLa beta-catenin nuclear translocation, immunofluorescence imaging. nuclear translocation activity, % at 5 µM. 190,000 compounds, 0.3% hits. AID 1665;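 active = nuclear translocation activity above 50% at 5 µM, with a well cell count of 50 or more; inconclusive = wells under 50 cells across six images, flagged as toxic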;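 note: per-cell ratio of nuclear to cytoplasmic median beta-catenin stain intensity; plate controls were DMSO negative control for no effect and GSK-3 inhibitor IX positive control for full effect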
#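 assay system = human HeLa cells, endogenous beta-catenin | times = compound treatment 24 h, 37°C, 5% CO2 | detection = Anti-beta-catenin immunofluorescence on PFA-fixed, Triton-permeabilized cells, DAPI nuclei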
# Autophagy mod: autophagy modulation, high-content screen; MEF GFP-LC3 puncta imaging; test concentration mostly 10 µM; 190,000 compounds, 0.98% hits; AID 463193; calls only at 10 µM (by protocol);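 active = percentage of spot-positive cells more than 3 SD above its plate mean, without a fluorescence outlier flag or 80% toxicity; inconclusive = no clear call, values can overlap the other calls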;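 note: spot-positive cell cutoff set from DMSO-treated cells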
# * hit, by the source's call; i = inactive; ? = inconclusive; · = no result given; + = active, no number.
SMILES,Furin inhibitor,MT stabilize HCS,Ins promoter up,HSV augment,bCat nuc transl,Autophagy mod
C/C(=N\NC(=O)CC1N=C(Cc2ccccc2)NNC1=O)c1ccc(C)cc1 (centres undefined),-13,31*,-1.1,i,0,i
CC(Oc1ccc(Cl)cc1)C(=O)NCCN1C(=O)S/C(=C\c2cccnc2)C1=O (centres undefined),7,1,-0.3,i,0,i
CN(CC(O)COc1ccc(OCC(O)CN(C)C2CCCCC2)cc1)C1CCCCC1 (centres undefined),-12,2,0.07,i,-4,+
S=c1[nH]nc(-c2ccccn2)n1/N=C/c1ccc(-c2ccccc2Cl)o1,-4,1,0.27,i,0,i
COCCCN=C1NN=C(c2cc(C)n(Cc3ccco3)c2C)CS1,11,14*,-1.1,i,·,i
CN(C)CCCNc1cc(C(C)(C)C)nc2c(-c3ccccc3)cnn12,17,·,-1.1,i,4,·
Cc1cc(C)c2nc(NNC(=O)c3cc(-c4cccs4)nc4ccccc34)sc2c1,-9,3,3.7*,·,0,i
Cc1ccc(C)c(OCCn2cc(/C=C(\C#N)C(=O)NCc3cccs3)c3ccccc32)c1,-13,3,-1.3,i,1,i
CNC(=O)c1ccc(-c2sc3nc(N4CCOCC4)c4c(c3c2N)CC(C)(C)OC4)o1,-8,3,3.2*,i,0,i
CCN(CC)c1ccc(C=C(c2nnnn2-c2ccc(C)cc2)c2nnnn2-c2ccc(C)cc2)cc1,-5,4,1.6,?,2,+
CS(=O)(=O)N1N=C(c2ccccc2)CC1c1ccc2c(c1)OCO2 (centres undefined),4,6,·,·,0,i
COC(=O)c1c(-c2cccc3ccccc23)csc1NC(=O)Cc1ccc(OC)c(OC)c1,-17,52*,-1.3,i,·,i
CC1CC(C)CN(Cc2nc(N)nc(Nc3ccc4ccccc4c3)n2)C1 (centres undefined),-144,46*,-2,i,40,i
Cc1ccc(C(=O)N2CCC3(CC2)Oc2ccc(Cl)cc2C(=O)C32CC(c3cccnc3)=NO2)s1 (centres undefined),-10,·,-0.48,i,0,·
CCN1C(=O)/C(=C/c2ccc(N3CCCC3)cc2)NC1=S,-7,2,16*,?,-2,+
O=C(CSc1nnc(-c2ccccc2)c(-c2ccccc2)n1)NCc1ccco1,-5,43*,-0.06,i,-2,i
Cc1cccc(-n2cnc3c(sc4nc(N5CCOCC5)c5c(c43)CCCC5)c2=O)c1,-30,·,-1.7,i,-5,·
c1cncc(-c2nc(N3CCOCC3)c3c4c(sc3n2)CCC4)c1,-13,7,-0.24,i,-4,i
COc1ccc(NC(=O)CCCn2c(=O)c3sccc3n(Cc3ccc(C)cc3C)c2=O)cc1,-20,2,-0.15,i,-2,i
CCOC(=O)c1ccc(N2C(=O)CC(N3CCC(C(N)=O)(N4CCCCC4)CC3)C2=O)cc1 (centres undefined),-21,3,·,i,-1,+
CCCCC(=O)c1ccc(O)cc1,-18,1,-0.54,i,-3,i
CCn1c(SCC(=O)N/N=C/c2c[nH]c3ccccc23)nnc1-c1ccc(Cl)cc1,-21,12*,0.25,i,35,i
CCOC(=O)c1ccc(Cl)c(NC(=O)c2cccnc2)c1,-24,2,1.3,i,-1,i
COc1cc(C(=O)Nc2ccc(-c3nnc(-c4ccco4)o3)cc2)cc(OC)c1OC,30*,3,-0.24,i,1,i
Nc1cc(-c2ccc(Br)cc2)nn1Cc1ccccc1,-21,2,-0.53,i,1,i
SMILES,Furin inhibitor,MT stabilize HCS,Ins promoter up,HSV augment,bCat nuc transl,Autophagy mod
O=C(O)c1ccc(N2CC3CC(C2)c2cccc(=O)n2C3)c(NC(=S)Nc2ccc(Cl)cc2Cl)c1 (centres undefined),-10,1,-0.41,i,0,i
O=C(NCC1CCCO1)C1CCC(CNS(=O)(=O)c2ccccc2)CC1 (centres undefined),-33,3,-0.19,i,·,i
Nc1nc2c(ncn2CCC(CO)CO)c(=O)[nH]1,·,·,·,i,·,·
Cc1ccc(C)c(OCC(=O)N/N=C/c2c(C)nn(-c3ccccc3)c2Cl)c1,-6,21*,0.14,·,-2,i
CCCN(Cc1cc2cc(OC)ccc2[nH]c1=O)C(=O)c1ccncc1,-17,13*,0.33,i,0,i
N#CC1=C(N)C(C#N)(C#N)[C@H](c2c(F)cccc2F)[C@H]2CC3(CC=C12)OCCO3,-30,26*,1.7,i,-2,i
Nc1ccc(OCCCc2c(N)nc(N)nc2N)cc1,-15,·,0.37,i,3,·
CCCNC(=O)Cn1c(=O)/c(=C\c2ccc(-c3ccc([N+](=O)[O-])cc3)o2)s/c1=C\C(=O)C(C)(C)C,1,9,·,?,1,?
CCOc1ccccc1N=CC1=C(O)CC(c2ccccc2)CC1=O (centres undefined),-2,2,-1.3,i,0,i
N#Cc1c(C(F)(F)F)cc(-c2ccc(F)cc2)nc1SCC(=O)O,2,·,-0.33,i,0,i
Cn1cc(C(=O)NCc2cccs2)c(=O)c2cc(S(=O)(=O)N3CCCC3)ccc21,-11,4,0.04,i,-2,i
CCN(CC)CC(=O)Nc1ccc2c(c1)Nc1ccccc1CC2,-9,31*,-2.3,i,19,i
C(=N\N1CCN(Cc2cccc3ccccc23)CC1)/c1ccco1,-6,2,-0.15,i,·,+
COc1ccc(C(=O)c2sc3nc(-c4ccccc4)ccc3c2N)cc1OC,-22,2,·,?,4,i
C=CCc1c(C)nc(N2CCSCC2)[nH]c1=O,-29,·,-0.31,i,-1,·
CC(=O)Oc1ccc(-c2ccc(C(=O)Nc3cccc(S(=O)(=O)N4CCOCC4)c3)cc2)cc1,-26,10,-1,i,0,i
COc1nc(Nc2ccc([N+](=O)[O-])cc2)nc(NC2CCCCC2)n1,-12,3,-0.9,i,0,i
NC(=O)c1ccccc1NC(=S)NC(=O)CCc1ccccc1,-18,23*,1.6,i,·,i
COc1cc(C2=NOC(C(=O)NCc3ccc(F)cc3)C2)cc(OC)c1OC (centres undefined),-11,24*,-0.34,·,73*,+
[O-][N+]1=c2ccc(Nc3ccccc3)cc2=NC12CCCCC2,-9,29*,-0.35,i,12,i
CCc1ccc(CCC(=O)Nc2ncc(Cc3ccccc3Cl)s2)o1,-27,12*,0.04,i,150*,i
COc1ccc2[nH]c(C(=O)N3CCCN(Cc4ccc(F)cc4)CC3)cc2c1,-22,·,-0.48,i,-1,·
Cn1cccc1Cc1nnc(SCC(=O)Nc2cccc(F)c2)n1CCc1ccccc1,-2,5,1.5,i,-2,+
O=C(Cn1c(O)c(/C=C2\C=Nc3ccccc32)sc1=O)Nc1ccc2c(c1)OCO2,-7,2,0.32,i,0,+
